Results of several laboratories.
Compare with care: the assays were run in different laboratories. pIC50: −log10 of the molar value.
Cell line: MDA-MB-231
Observed: cell growth or viability

With `C[C@@H]1C[C@@H](c2ccc(Br)cc2)c2c(cc3ccccn23)C(=O)O1` (racemic) the pIC50 was 4.66 (resazurin; 72 h).
`C[C@H]1[C@@H](O)O[C@@H]2O[C@@]3(C)CC[C@H]4[C@H](C)CC[C@@H]1[C@@]24OO3` has a pIC50 of under 4.30 (CCK-8; 48 h).
With `C[C@@H]1C[C@@H](c2ccc3c(c2)OCO3)c2c(cc3ccccn23)C(=O)O1` (racemic) the pIC50 was 4.53 (resazurin; 72 h).
`CC(=O)Nc1nc(C)c(-c2csc(Nc3ccccc3)n2)s1` gave a pIC50 of 4.80 (MTT; 72 h).
For `CN(C)c1ccc(-c2nc3ccccc3[nH]2)cc1`, the pIC50 was 4.54 (MTT; 48 h).
`O=C1CCC2(Oc3cccc4cccc(c34)O2)c2c(O)ccc(O)c21` has a pIC50 of under 4.60 (resazurin; 72 h).
`Clc1ccc(-c2nc3ccccc3n2Cc2ccccc2)cc1Cl` gave a pIC50 of 4.28 (MTT).
For `CC(=O)O[C@H]1C(=O)[C@@]2(C)[C@H]([C@H](OC(=O)c3ccccc3)[C@]3(O)C[C@H](OC(=O)[C@H](O)[C@@H](NC(=O)c4ccccc4)c4ccccc4)C(C)=C1C3(C)C)[C@]1(OC(C)=O)CO[C@@H]1C[C@@H]2O`, the pIC50 was 8.22 (ATP luminescence; 72 h).
`Cc1ccc2nc(-c3ccc(Cl)cc3)n(Cc3ccccc3Cl)c2c1` gave a pIC50 of 4.13 (MTT).
The pIC50 of `O=C(C=C[c-]1cccc1)c1sccc1Br.[Fe+2].c1cc[cH-]c1` is reported as 5.18 (MTT; 72 h).
`CCOc1ccc(-c2nc3ccccc3n2Cc2ccccc2)cc1` gave a pIC50 of 4.68 (MTT).
`FC(F)(F)c1cccc(Nc2ncnc3ccc(Nc4ccccc4)cc23)c1` gave a pIC50 of 4.81 (MTT; 24 h).
`CCCCCCCCCCCC(=O)Oc1c(C)c(O)c(C(=O)/C=C/c2ccccc2)c(OC)c1C` gave a pIC50 of under 4.30 (SRB; 72 h).
With `FC(F)(F)c1cccc(Nc2ncnc3ccc(-c4ccc5c(c4)OCO5)cc23)c1` the pIC50 was 5.14 (MTT; 24 h).
`O=C(CSc1nc2ccc(N=Cc3ccc(Sc4nnnn4-c4ccccc4)o3)cc2s1)N1CCOCC1` has a pIC50 of 4.31 (MTT; 72 h).
For `CCOc1ccc(-c2nc3ccccc3[nH]2)cc1`, the pIC50 was under 4.00 (MTT; 48 h).
With `COc1cccc2c1C(=O)c1c(O)c3c(c(O)c1C2=O)C[C@@](O)(C(=O)CO)C[C@@H]3O[C@H]1C[C@H](N)[C@H](O)[C@H](C)O1` the pIC50 was 5.17 (MTT).
For `c1ccc2c(-c3nc4ccccc4[nH]3)c3ccccc3cc2c1`, the pIC50 was 5.08 (MTT; 48 h).
With `COc1cc([C@H]2C[C@@H](C)OC(=O)c3cc4ccccn4c32)cc(OC)c1OC` (racemic) the pIC50 was under 4.00 (resazurin; 72 h).
The pIC50 of `Oc1ccc(Br)cc1-c1nc2ccccc2[nH]1` is reported as 4.89 (MTT; 48 h).
`O=C(Nc1nnc(-c2cc3ccccc3[nH]2)s1)c1cc2c([nH]c3ccccc32)c(-c2ccc(F)cc2)n1` has a pIC50 of 5.17 (MTT; 72 h).
`Oc1cccc(-c2ccc3ncnc(Nc4cccc(C(F)(F)F)c4)c3c2)c1` has a pIC50 of 4.85 (MTT; 24 h).
